ChEMBL document CHEMBL3232734, “Nitric oxide (NO) releasing poly ADP-ribose polymerase 1 (PARP-1) inhibitors targeted to glutathione S-transferase P1-overexpressing cancer cells” (J Med Chem, 2014)
Activity calls are given as the source filed them. The calls are words filed in the database; no cut-off is given here.

What was measured:
A549 [1] = assay: Induction of endoplasmic reticulum stress in human A549 cells assessed as upregulation of ATF4 protein expression by immunoblot analysis; type: functional, cell-based
[2] = biological target: T1, MAP kinase p38 (Homo sapiens) (UniProt O15264+Q15759+Q16539+P53778); assay: Induction of p38 phosphorylation in human A549 cells within 15 mins after drug treatment by immunoblot analysis; type: cell-based
Procedure, shortened: (§1)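 A549 cells treated with compound and p38 phosphorylation followed by immunoblot from 15 min to 8 h after the start of treatment. At least three independent experiments.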

[3] = biological target: T1, MAP kinase p38 (Homo sapiens); assay: Induction of p38 phosphorylation in human A549 cells after 8 hrs by immunoblot analysis; type: cell-based; procedure, shortened: as §1
A549 [4] = assay: Induction of apoptosis in human A549 cells assessed as cleaved caspase 8 level at 1 uM within 6 hrs after drug treatment by immunoblot analysis; type: functional, cell-based
Procedure, shortened: (§2)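 A549 cells treated with compound, lysed and immunoblotted for cleaved caspase 8, caspases 3 and 7, and PARP (full-length and cleaved). Caspase 8 was read within 6 h at 1 μM. Representative of at least three independent experiments.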

A549 [5] = assay: Induction of apoptosis in human A549 cells assessed as cleaved caspase 3 level by immunoblot analysis; type: functional, cell-based; procedure, shortened: as §2
A549 [6] = assay: Induction of apoptosis in human A549 cells assessed as cleaved caspase 7 level by immunoblot analysis; type: functional, cell-based; procedure, shortened: as §2
A549 [7] = assay: Induction of apoptosis in human A549 cells assessed as cleaved PARP level by immunoblot analysis; type: functional, cell-based; procedure, shortened: as §2
A549 [8] = assay: Anticancer activity against human A549 cells xenografted in NCr nu/nu athymic mouse assessed as reduction of tumor growth at 92 umol/kg, iv administered two times a week for 4 weeks; type: functional, organism-based
Procedure, shortened: (§3)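 A549 cells (RPMI 1640 + 10% FBS, ≤4 passages) harvested at 70–80% confluence, 5 × 10^6 cells in PBS implanted s.c.; at ~3 mm × 3 mm tumors, mice randomized into groups of 12. Tail-vein injection at 92 μmol/kg in 20 μL DMSO, twice weekly for 4 weeks; saline or DMSO controls. Tumors caliper-measured twice weekly, volume = π/2 × L × W². Tumors resected at end, frozen, extracted for metabolite analysis by LC/MS.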

Mus musculus = assay: Systemic toxicity in NCr nu/nu athymic mouse xenografted with human A549 cells assessed as body weight at 92 umol/kg, iv administered two times a week for 4 weeks (reference value: 25.0 +/-0.78 gms); type: organism-based; settings: in vivo, 672 h
Tumour [9] = assay: Drug uptake in tumor of NCr nu/nu athymic mouse xenografted with human A549 cells at 92 umol/kg, iv administered two times a week for 4 weeks; type: ADME, organism-based, Neoplasm; settings: in vivo, 672 h; procedure, shortened: as §3
Tumour [10] = assay: Drug metabolism in tumor of NCr nu/nu athymic mouse xenografted with human A549 cells assessed as metabolite formation at 92 umol/kg, iv administered two times a week for 4 weeks; type: ADME, organism-based, Neoplasm; settings: in vivo, 672 h; procedure, shortened: as §3
A549 [11] = assay: Anticancer activity against human A549 cells assessed as reduction in number of colonies at 1 uM in presence of 3 nM proteasome inhibitor bortezomib by colony forming assay; type: functional, cell-based
Procedure, shortened: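 A549 colony forming assay after combined treatment with the proteasome inhibitor bortezomib.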

[12] = Prodrug activation assessed as GSH reactivity in aqueous phosphate buffer at pH 7.4 by UV-Visible spectrophotometer analysis; type: physicochemical
Procedure, shortened: (§4)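 UV–vis kinetics at 37 °C in 0.1 M phosphate buffer, pH 7.4, with 50 μM DTPA and 4 mM GSH, with or without 40 nM recombinant GSTP1 or GSTA1. Substrate (typically 10 μM) added after thermal equilibration. Ratios are k with enzyme over k with GSH alone.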

[13] = biological target: Glutathione S-transferase P (Homo sapiens, UniProt P09211); assay: Ratio of prodrug activation in presence of GSH and recombinant GSTP1 (unknown origin) to prodrug activation in presence of GSH by UV-Visible spectrophotometry
Procedure, shortened: as §4, with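 “equilibration. Absorbance followed at 302 nm; first-order rate from an exponential fit.” for “equilibration.”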

[14] = biological target: T2, Glutathione S-transferase A1 (Homo sapiens, UniProt P08263); assay: Ratio of prodrug activation in presence of GSH and recombinant GSTA1 (unknown origin) to prodrug activation in presence of GSH by UV-Visible spectrophotometry
T2 sequence (P08263 whole entry): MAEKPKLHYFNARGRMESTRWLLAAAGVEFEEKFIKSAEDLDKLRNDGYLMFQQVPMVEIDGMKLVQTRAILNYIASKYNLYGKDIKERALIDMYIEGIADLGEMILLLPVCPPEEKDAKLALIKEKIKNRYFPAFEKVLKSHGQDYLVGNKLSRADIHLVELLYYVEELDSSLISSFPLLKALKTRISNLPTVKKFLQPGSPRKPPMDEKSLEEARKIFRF
Procedure, shortened: as §4, with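 “equilibration. Absorbance followed at 302 nm; first-order rate from an exponential fit.” for “equilibration.”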

[15] = biological target: Poly [ADP-ribose] polymerase 1 (Homo sapiens, UniProt P09874); assay: Inhibition of PARP-1 (unknown origin) assessed as incorporation of biotinylated poly ADP-ribose onto histone proteins at 0.1 to 1000 nM by colorimetric analysis in presence of GSH and GSTP1
Procedure, shortened: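 PARP activity measured with a colorimetric histone biotinylated poly(ADP-ribose) incorporation kit. GSH (4 mM) with or without 40 nM GSTP1 in PBS pH 7.4 was preincubated 10 min at 37 °C. Reaction started by adding prodrug (10 μM substrate) and ran a further 10 min; absorbance read at 450 nm. Inhibitors tested over 0.01 nM–1 μM.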

A549 [16] = assay: Drug metabolism in human A549 cells assessed as nitric oxide release at 10 uM by LC/MS/MS analysis in presence of GSH/GSTP1; type: ADME, cell-based; settings: a549, 10 µM
Procedure, shortened: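 A549 cells were plated in 75 cm2 flasks and grown overnight at 37 °C, then treated with 10 μM compound for varying times up to 1 h. Cells were lysed in 10 mM HCl/acetonitrile, 5-sulfosalicylic acid was added, and the precipitate was spun off at 12000g for 15 min. Supernatant was filtered and metabolites were identified by positive-ion LC/MS/MS (Q-TOF, C18, water/acetonitrile/0.1% formic acid gradient).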

A549 [17] = assay: Induction of endoplasmic reticulum stress in human A549 cells assessed as protein glutathionylation measured within 1 hr post-drug treatment by immunoblot analysis; type: functional, cell-based
A549 [18] = assay: Induction of endoplasmic reticulum stress in human A549 cells assessed as protein glutathionylation after 8 hrs by immunoblot analysis; type: functional, cell-based
A549 [19] = assay: Induction of apoptosis in human A549 cells assessed as cleaved PARP level after 8 hrs by immunoblot analysis; type: functional, cell-based; procedure, shortened: as §2
[20] = biological target: Eukaryotic translation initiation factor 2 subunit 1 (Homo sapiens) (UniProt P05198); assay: Induction of eIF2-alpha phosphorylation in human A549 cells by immunoblot analysis; type: cell-based
A549 [21] = assay: Induction of endoplasmic reticulum stress in human A549 cells assessed as upregulation of CHOP protein expression by immunoblot analysis; type: functional, cell-based
A549 [22] = assay: Induction of endoplasmic reticulum stress in human A549 cells assessed as upregulation of BiP protein expression by immunoblot analysis; type: functional, cell-based
U-937 = assay: Drug metabolism in human U937 cells assessed as nitric oxide release at 5 uM by LC/MS/MS analysis in presence of GSH/GSTP1; settings: u-937, 5 µM

Chain of Eukaryotic translation initiation factor 2 subunit 1 (Homo sapiens) (P05198 whole entry): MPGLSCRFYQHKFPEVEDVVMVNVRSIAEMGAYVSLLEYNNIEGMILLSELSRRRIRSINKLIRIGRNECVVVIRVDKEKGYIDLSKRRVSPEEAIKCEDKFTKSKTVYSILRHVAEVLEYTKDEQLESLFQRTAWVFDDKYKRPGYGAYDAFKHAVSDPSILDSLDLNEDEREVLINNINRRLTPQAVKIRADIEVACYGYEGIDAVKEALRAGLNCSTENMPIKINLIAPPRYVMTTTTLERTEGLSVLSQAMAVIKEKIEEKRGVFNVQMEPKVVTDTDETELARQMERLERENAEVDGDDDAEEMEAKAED
Chain of Poly [ADP-ribose] polymerase 1 (P09874 whole entry): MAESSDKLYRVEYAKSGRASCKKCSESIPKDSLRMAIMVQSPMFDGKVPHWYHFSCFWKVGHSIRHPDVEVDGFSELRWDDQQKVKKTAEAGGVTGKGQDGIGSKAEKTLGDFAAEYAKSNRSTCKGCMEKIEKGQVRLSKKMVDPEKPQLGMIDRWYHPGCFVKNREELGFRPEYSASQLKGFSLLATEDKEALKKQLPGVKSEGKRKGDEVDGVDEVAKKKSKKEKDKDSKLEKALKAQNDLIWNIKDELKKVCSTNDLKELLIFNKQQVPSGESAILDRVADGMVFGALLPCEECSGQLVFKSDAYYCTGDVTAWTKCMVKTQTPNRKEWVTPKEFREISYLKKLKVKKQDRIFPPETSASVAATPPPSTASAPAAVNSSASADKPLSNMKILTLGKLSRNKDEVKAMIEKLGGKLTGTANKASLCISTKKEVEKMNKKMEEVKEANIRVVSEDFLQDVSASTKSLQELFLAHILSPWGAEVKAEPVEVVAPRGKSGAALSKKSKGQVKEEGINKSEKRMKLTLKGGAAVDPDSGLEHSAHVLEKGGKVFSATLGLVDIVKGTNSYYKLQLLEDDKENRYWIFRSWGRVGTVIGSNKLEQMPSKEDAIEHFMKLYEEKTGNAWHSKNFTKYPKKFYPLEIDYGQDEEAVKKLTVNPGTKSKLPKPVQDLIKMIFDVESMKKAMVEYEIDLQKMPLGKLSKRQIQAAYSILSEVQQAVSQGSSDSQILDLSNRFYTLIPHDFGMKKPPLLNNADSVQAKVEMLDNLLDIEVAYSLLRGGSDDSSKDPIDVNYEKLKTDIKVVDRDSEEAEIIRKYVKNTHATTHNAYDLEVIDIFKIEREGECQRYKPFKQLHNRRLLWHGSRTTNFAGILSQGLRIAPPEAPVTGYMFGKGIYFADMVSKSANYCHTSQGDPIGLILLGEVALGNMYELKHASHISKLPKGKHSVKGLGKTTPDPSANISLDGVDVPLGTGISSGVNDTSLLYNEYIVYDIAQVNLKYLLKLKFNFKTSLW
Chain of Glutathione S-transferase P (P09211 whole entry): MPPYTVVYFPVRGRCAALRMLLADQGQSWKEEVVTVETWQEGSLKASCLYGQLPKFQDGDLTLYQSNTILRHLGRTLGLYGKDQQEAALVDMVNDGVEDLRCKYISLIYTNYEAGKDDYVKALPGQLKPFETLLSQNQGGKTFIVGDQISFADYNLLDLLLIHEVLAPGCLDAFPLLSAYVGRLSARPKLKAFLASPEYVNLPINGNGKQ

Activity [2]: Active | Activity [3]: Active | Drug uptake (Tumour [9]): Active | Drug metabolism (Tumour [10]): metabolite_detected | t1/2 [12]: 16 min | Ratio [13]: 13.3 | Ratio [14]: 9.2 | inhibition [15]: Active | Drug metabolism (A549 [16]): metabolite_detected | Activity [20]: Active | Drug metabolism (U-937): metabolite_detected
Compound: CN(C)/[N+]([O-])=N\Oc1cc(O/N=[N+](\[O-])N2CCN(C(=O)c3cc(Cc4n[nH]c(=O)c5ccccc45)ccc3F)CC2)c([N+](=O)[O-])cc1[N+](=O)[O-]
Activity (A549 [1]): Active | Activity (A549 [4]): Active | Activity (A549 [5]): Active | Activity (A549 [6]): Active | Activity (A549 [7]): Active | growth inhibition (GI) (A549 [8]): Active | Activity (Mus musculus): 25.3 g | inhibition (A549 [11]): Active | Activity (A549 [17]): Active | Activity (A549 [18]): inactive | Activity (A549 [19]): Active | Activity (A549 [21]): Active | Activity (A549 [22]): Active
